Assay results gathered from unrelated publications.
Each line is one published result; the experiments were not run side by side.
Target: Dual specificity protein kinase CLK2 (CLK2, Homo sapiens, UniProt P49760)
Technique: competition with immobilised ligand

| SMILES | read-out | concentration | remaining binding |
| --- | --- | --- | --- |
| O=C(c1ccc(Nc2nccc(-c3cc4ccccc4s3)n2)cc1)N1CCC(N2CCCC2)CC1 | binding | 1 µM | 39% |
| C[C@@]1(Cc2ccc(C#N)cc2)C(=O)N(c2cc(Cl)cc(Cl)c2)c2ncc(C(=O)NC3(c4nc(C5CCC5)no4)CC3)n21 | cell-free assay | 1 µM | 100% |
| O=C(c1ccc(Nc2ncc(Cl)c(-c3cc4ccccc4s3)n2)cc1)N1CCC(N2CCCC2)CC1 | binding | 1 µM | 6.7% |
| c1cncc(-c2cccc(Nc3nccc(NC4CCCCC4)n3)c2)c1 | binding | 10 µM | 15% |
| CC(=O)C1=C(C)N(c2cccc(C(F)(F)F)c2)C(=O)N[C@@H]1c1ccc(C#N)nc1 | cell-free assay | 1 µM | 100% |
| C=CC(=O)N1CCC(C(=O)NCC(=O)N2CCN(c3nc(-c4cnc(N)nc4C(F)F)nc(N4CCOCC4)n3)CC2)CC1 | binding | 1 µM | 91% |
| Cc1nc(Cc2cccc(C(F)(F)F)c2)sc1-c1ccc(C(N)=O)nc1 | cell-free assay | 1 µM | 100% |
| CNC(=O)[C@@H]1CC[C@@H](n2c(-c3ccc4cnccc4c3)nc3ccc(C(=O)NCc4cccc(C(N)=O)c4)cc32)C1 | binding | 1 µM | 100% |
| Cc1cnc(Nc2ccc(C(=O)N3CCC(N4CCCC4)CC3)cc2)nc1-c1cc2ccccc2s1 | binding | 1 µM | 8.8% |
| FC(F)(F)Oc1cccc(-c2cnc3ccc(-c4ccncc4)nn23)c1 | cell-free assay | 5 µM | 6.2% |
| O=C(NCC1CCOCC1)c1n[nH]cc1NC(=O)c1c(F)cccc1F | binding | 1 µM | 34% |
| Nc1ncc2c(n1)-c1c([nH]c3ccc(C#CC4CC4)cc13)CCCC2 | binding | 1 µM | 96% |
| COc1ccc2c(c1)O[C@H](c1ccc(OC)c(OC)c1)C[C@@H]2NC(=O)C1(c2ccc3c(c2)OC(F)(F)O3)CC1 | cell-free assay | 1 µM | 95% |
